Calls of active or inactive are those of the source. The rule behind the calls is not given here.
Tests used:
[1] = Binding affinity to 3'-end [alpha32P]dATP labeled tyrT plasmid DNA (unknown origin) assessed as change in band shift at 10 to 50 uM
Method in brief: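 tyrT DNA fragment incubated with ligand; a control lane received the solvent conditions alone. Samples were run on a native gel, and binding was scored as DNA bands that migrated more slowly than the control.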

[2] = Binding affinity to fluorophore labeled FAM-ACATCT-dabcyl (unknown origin) assessed as change in melting temperature at 100 uM by fluorescence assay
Method in brief: (§1)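 Duplexes made from fluorescently labeled oligonucleotides, each carrying the site of interest at its center. Melting run at 0.25 μM duplex DNA in 10 mM sodium phosphate pH 7.4 with 100 mM NaCl. Relative fluorescence was followed against temperature and normalized to the same initial value. First derivatives of the melting profiles were used to read transitions.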

[3] = Binding affinity to CGTACG HexB DNA (unknown origin) by DNase 1 footprinting assay
Method in brief: (§2)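 Radiolabeled MS2, HexA or HexB DNA fragments incubated with ligand at 14 concentrations (500, 400, 300, 200, 100, 80, 60, 40, 20, 10, 5, 1, 0.5, 0.1 μM), then digested with DNase I. Products resolved on gels alongside GA purine markers and solvent-only DNA controls. C50 is the ligand concentration that reduced footprint band intensity by 50%.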

[4] = Binding affinity to fluorophore labeled FAM-AATATT-dabcyl (unknown origin) assessed as change in melting temperature at 100 uM by fluorescence assay; method in brief: as §1
[5] = Binding affinity to TATATA HexB DNA (unknown origin) by DNase 1 footprinting assay; method in brief: as §2
[6] = Binding affinity to fluorophore labeled FAM-ACATGT-dabcyl (unknown origin) assessed as change in melting temperature at 100 uM by fluorescence assay; method in brief: as §1
[7] = Binding affinity to GGATAG MS2 DNA (unknown origin) by DNase 1 footprinting assay; method in brief: as §2
[8] = Binding affinity to fluorophore labeled FAM-GTGCAC-dabcyl (unknown origin) assessed as change in melting temperature at 100 uM by fluorescence assay; method in brief: as §1
[9] = Binding affinity to CTCGAG HexB DNA (unknown origin) by DNase 1 footprinting assay; method in brief: as §2
[10] = Binding affinity to ACGACT MS2 DNA (unknown origin) by DNase 1 footprinting assay; method in brief: as §2
[11] = Binding affinity to CGCGAT HexB DNA (unknown origin) by DNase 1 footprinting assay; method in brief: as §2
[12] = Binding affinity to GACGTA MS2 DNA (unknown origin) by DNase 1 footprinting assay; method in brief: as §2
[13] = Binding affinity to fluorophore labeled FAM-CACGTG-dabcyl (unknown origin) assessed as change in melting temperature at 100 uM by fluorescence assay; method in brief: as §1
[14] = Binding affinity to ATGGAT MS2 DNA (unknown origin) by DNase 1 footprinting assay; method in brief: as §2
[15] = system: DNA; assay: Binding affinity to [alpha-32P]dATP labeled HexA DNA (unknown origin) at 0.1 to 500 uM by DNase 1 footprinting assay
[16] = Binding affinity to [alpha-32P]dATP labeled MS2 DNA (unknown origin) at 0.1 to 500 uM by DNase 1 footprinting assay
Method in brief: (§3)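 Each radiolabeled fragment (MS2, HexA or HexB) incubated with ligand at 14 concentrations from 500 down to 0.1 μM, then cleaved with DNase I. Gel tracks compared with GA purine markers and solvent-only DNA to find regions of attenuated cleavage as footprints.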

[17] = Binding affinity to [alpha-32P]dATP labeled HexB DNA (unknown origin) at 0.1 to 500 uM by DNase 1 footprinting assay; method in brief: as §3

Activity [1] | Activity [15] | Activity [16] | Activity [17] | SMILES | ΔTm [2] [°C] | C50 [3] [µM] | ΔTm [4] [°C] | C50 [5] [µM] | ΔTm [6] [°C] | C50 [7] [µM] | ΔTm [8] [°C] | C50 [9] [µM] | C50 [10] [µM] | C50 [11] [µM] | C50 [12] [µM] | ΔTm [13] [°C] | C50 [14] [µM]
inactive |  |  |  | COCCOCCOCC(=O)NC[C@H]1C(=O)N(C)C[C@@H](NC(=O)c2nc3ccccc3cc2O)C(=O)NCC(=O)N(C)[C@H]2CSSC[C@@H](C(=O)N1C)N(C)C(=O)CNC(=O)[C@H](NC(=O)c1nc3ccccc3cc1O)CN(C)C(=O)[C@H](CNC(=O)COCCOCCOC)N(C)C2=O |  |  |  |  |  |  |  |  |  |  |  |  | 
Active | Active | Active | Active | CS[C@H]1SC[C@H]2C(=O)N(C)[C@@H](C(C)C)C(=O)OC[C@@H](NC(=O)c3cnc4ccccc4n3)C(=O)N[C@@H](C)C(=O)N(C)[C@@H]1C(=O)N(C)[C@@H](C(C)C)C(=O)OC[C@@H](NC(=O)c1cnc3ccccc3n1)C(=O)N[C@@H](C)C(=O)N2C |  |  |  |  |  |  |  |  |  |  |  |  | 

SMILES | Activity [1] | Activity [15] | Activity [16] | Activity [17] | ΔTm [2] [°C] | C50 [3] [µM] | ΔTm [4] [°C] | C50 [5] [µM] | ΔTm [6] [°C] | C50 [7] [µM] | ΔTm [8] [°C] | C50 [9] [µM] | C50 [10] [µM] | C50 [11] [µM] | C50 [12] [µM] | ΔTm [13] [°C] | C50 [14] [µM]
CSC[C@H]1C(=O)N(C)C[C@@H](NC(=O)c2nc3ccccc3cc2O)C(=O)NCC(=O)N(C)[C@H]2CSSC[C@@H](C(=O)N1C)N(C)C(=O)CNC(=O)[C@H](NC(=O)c1nc3ccccc3cc1O)CN(C)C(=O)[C@H](CSC)N(C)C2=O | Active |  |  |  | 2.2 | 13 | 1.4 | 28 | 4.5 | 131 | 0.7 | 17 | 102 | 22 | 95 | 7.6 | 110
